Measured values as given in ChEMBL document CHEMBL1122987, “Synthesis and central dopaminergic effects of N-(4,6-dimethyl-2-pyridinyl)benzamides” (1985).

Key:
Mus musculus [1] = species on record: Mus musculus; assay: Antipsychotic effect was tested against motility scores in reserpinized mice at a control value of 11; format: functional
Mus musculus [2] = species on record: Mus musculus; assay: Antipsychotic effect was tested against motility scores in naive mice at a control value of 815; format: functional
Mus musculus [3] = species on record: Mus musculus; assay: Motility of the Compound was tested against number of interrupted beams in 1 hour in naive mice by 10 determinations; format: functional
Rattus norvegicus [4] = species on record: Rattus norvegicus; assay: Compound was evaluated for the homovanillic acid levels of rats corpus striata by 7 determinations; format: functional
Procedure, shortened: (§1)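 Male Wistar C.F. rats (200 ± 20 g); corpus striatum removed 5 h after dosing, HVA extracted from tissue and measured fluorimetrically, expressed as µg/g. Controls got acacia gum suspension; means ± SEM, Student's t test vs controls.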

Mus musculus [5] = species on record: Mus musculus; assay: Motility of the Compound was tested against number of interrupted beams in 1 hr in reserpine & apomorphine treated mice by 12 determinations; format: functional
Procedure, shortened: (§2)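 Mice reserpinized (10 mg/kg ip), then apomorphine 2 mg/kg ip given 20 h later; benzamide dosed 1 h before apomorphine. Individual photocell beam interruptions recorded for 60 min after apomorphine. Controls received acacia gum aqueous suspension; means ± SEM, Student's t test vs controls.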

Rattus norvegicus [6] = species on record: Rattus norvegicus; assay: Compound was evaluated for the homovanillic acid levels of rats limbic system by 8 determinations; format: functional
Procedure, shortened: (§3)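 Male Wistar C.F. rats (200 ± 20 g); limbic system dissected 5 h post-dose, HVA extracted and determined by fluorimetry (µg/g tissue). Vehicle controls received acacia gum aqueous suspension; means ± SEM, Student's t test.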

Mus musculus [7] = species on record: Mus musculus; assay: Motility against number of interrupted beams in 1 hr in reserpine & apomorphine treated mice by 9 determinations; format: functional; procedure, shortened: as §2
Mus musculus [8] = species on record: Mus musculus; assay: Motility against number of interrupted beams in 1 hour in naive mice by 9 determinations; format: functional
Rattus norvegicus [9] = species on record: Rattus norvegicus; assay: Compound was evaluated for the homovanillic acid levels of rats limbic system by 7 determinations; format: functional; procedure, shortened: as §3
Mus musculus [10] = species on record: Mus musculus; assay: Motility against number of interrupted beams in 1 hour in reserpine treated mice by 4 determinations; format: functional
Rattus norvegicus [11] = species on record: Rattus norvegicus; assay: Compound was evaluated for the homovanillic acid levels of rats corpus striata by 11 determinations; format: functional; procedure, shortened: as §1
Mus musculus [12] = species on record: Mus musculus; assay: Motility against number of interrupted beams in 1 hour in reserpine treated mice by 4 determinations.; format: functional
Mus musculus [13] = species on record: Mus musculus; assay: Motility against number of interrupted beams in 1 hr in reserpine & apomorphine treated mice by 10 determinations; format: functional; procedure, shortened: as §2
Mus musculus [14] = species on record: Mus musculus; assay: Motility against number of interrupted beams in 1 hour in naive mice by 10 determinations; format: functional
Mus musculus [15] = species on record: Mus musculus; assay: Motility against number of interrupted beams in 1 hour in reserpine treated mice by 13 determinations; format: functional
Mus musculus [16] = species on record: Mus musculus; assay: Motility against number of interrupted beams in 1 hour in naive mice by 15 determinations; format: functional
Rattus norvegicus [17] = species on record: Rattus norvegicus; assay: Compound was evaluated for the homovanillic acid levels of rats corpus striata by 18 determinations; format: functional; procedure, shortened: as §1
Rattus norvegicus [18] = species on record: Rattus norvegicus; assay: Compound was evaluated for the homovanillic acid levels of rats limbic system by 17 determinations; format: functional; procedure, shortened: as §3
Mus musculus [19] = species on record: Mus musculus; assay: Motility against number of interrupted beams in 1 hr in reserpine & apomorphine treated mice by 11 determinations; format: functional; procedure, shortened: as §2
Mus musculus [20] = species on record: Mus musculus; assay: Antipsychotic effect was tested against motility scores in reserpinized mice at a control value of 11; toxic; format: functional, organism-based
Rattus norvegicus [21] = species on record: Rattus norvegicus; assay: Compound was evaluated for the homovanillic acid levels of rats limbic system by 6 determinations; format: functional; procedure, shortened: as §3
Rattus norvegicus [22] = species on record: Rattus norvegicus; assay: Compound was evaluated for the homovanillic acid levels of rats Corpus striata by 7 determinations; format: functional; procedure, shortened: as §1
Mus musculus [23] = species on record: Mus musculus; assay: Motility against number of interrupted beams in 1 hour in naive mice by 13 determinations; format: functional
Mus musculus [24] = species on record: Mus musculus; assay: Motility of the Compound was tested against number of interrupted beams in 1 hour in reserpine treated mice by 8 determinations; format: functional
Mus musculus [25] = species on record: Mus musculus; assay: Motility of the Compound was tested against number of interrupted beams in 1 hr in reserpine & apomorphine treated mice by 14 determinations; format: functional; procedure, shortened: as §2
Rattus norvegicus [26] = species on record: Rattus norvegicus; assay: Compound Evaluated for the homovanillic acid levels of rats corpus striata by 12 determinations; format: functional; procedure, shortened: as §1
Rattus norvegicus [27] = species on record: Rattus norvegicus; assay: Compound Evaluated for the homovanillic acid levels of rats limbic system by 12 determinations; format: functional; procedure, shortened: as §3
Rattus norvegicus [28] = species on record: Rattus norvegicus; assay: Compound was evaluated for the homovanillic acid levels of rats corpus striata by 14 determinations; format: functional; procedure, shortened: as §1
Mus musculus [29] = species on record: Mus musculus; assay: Motility against number of interrupted beams in 1 hr in reserpine & apomorphine treated mice by 21 determinations; format: functional; procedure, shortened: as §2
Rattus norvegicus [30] = species on record: Rattus norvegicus; assay: Compound was evaluated for the homovanillic acid levels of rats limbic system by 15 determinations; format: functional; procedure, shortened: as §3
Mus musculus [31] = species on record: Mus musculus; assay: Motility against number of interrupted beams in 1 hour in reserpine treated mice by 9 determinations.; format: functional

Row | Compound | Motility (Mus musculus [1]) | Motility (Mus musculus [2]) | other results
1 | Cc1cc(C)nc(NC(=O)c2cccc(C(F)(F)F)c2)c1 | 4 | 661 | –
2 | Cc1cc(C)nc(NC(=O)c2ccc([N+](=O)[O-])cc2)c1 | 0 | 746 | –
3 | Cc1cc(C)nc(NC(=O)c2ccccc2Cl)c1 | 4 | 875 | –
4 | CCN(CC)CCNC(=O)c1cc(Cl)c(N)cc1OC [METOCLOPRAMIDE] | – | – | Motility (Mus musculus [3]): 126; HVA level (Rattus norvegicus [4]): 2.531 µg/g; Motility (Mus musculus [5]): 63; HVA level (Rattus norvegicus [6]): 0.618 µg/g
5 | Cc1cc(C)nc(NC(=O)c2cccc(Br)c2)c1 | 21 | 826 | –
6 | Cc1cc(C)nc(NC(=O)c2cccc(N)c2)c1 | 4 | 652 | –
7 | Cc1cc(C)nc(NC(=O)c2ccc(F)cc2)c1 | 113 | 291 | Motility (Mus musculus [7]): 491; Motility (Mus musculus [8]): 299; HVA level (Rattus norvegicus [4]): 0.667 µg/g; HVA level (Rattus norvegicus [9]): 0.194 µg/g; Motility (Mus musculus [10]): 118.2
8 | COc1ccc(S(C)(=O)=O)cc1C(=O)Nc1cc(C)cc(C)n1 | 2 | 755 | –
9 | Cc1cccc(C(=O)Nc2cc(C)cc(C)n2)c1 | 0 | 505 | –
10 | CCCN(C(=O)c1ccccc1)c1cc(C)cc(C)n1 | 8 | 780 | –
11 | Cc1cc(C)nc(NC(=O)c2ccc(N)cc2)c1 | 9 | 337 | HVA level (Rattus norvegicus [11]): 0.308 µg/g; Motility (Mus musculus [12]): 0; Motility (Mus musculus [13]): 385; HVA level (Rattus norvegicus [9]): 0.268 µg/g; Motility (Mus musculus [14]): 439
12 | CCOc1ccc(C(=O)Nc2cc(C)cc(C)n2)cc1 | 4 | 552 | –
13 | CSc1ccc(C(=O)Nc2cc(C)cc(C)n2)cc1 | 0 | 770 | –
14 | COc1cccc(C(=O)Nc2cc(C)cc(C)n2)c1 | 0 | 822 | –
15 | CCN(C(=O)c1ccccc1)c1cc(C)cc(C)n1 | 31 | 914 | –
16 | Cc1cc(C)nc(NC(=O)c2cccc(Cl)c2)c1 | 52 | 617 | Motility (Mus musculus [15]): 41.2; Motility (Mus musculus [16]): 577; HVA level (Rattus norvegicus [17]): 0.396 µg/g; HVA level (Rattus norvegicus [18]): 0.141 µg/g; Motility (Mus musculus [19]): 727

Row | Compound | Motility (Mus musculus [1]) | Motility (Mus musculus [2]) | other results
17 | Cc1cc(C)nc(N(C)C(=O)c2ccccc2)c1 | – | 796 | Motility (Mus musculus [20]): Toxic
18 | Cc1cc(C)nc(NC(=O)c2ccc(Br)cc2)c1 | 0 | 797 | –
19 | COc1ccc(Cl)cc1C(=O)Nc1cc(C)cc(C)n1 | 19 | 748 | –
20 | CCN(C(=O)c1cccc(Cl)c1)c1cc(C)cc(C)n1 | 21 | 941 | –
21 | CCN(C(=O)c1ccc(F)cc1)c1cc(C)cc(C)n1 | 29 | 965 | –
22 | Cc1cc(C)nc(NC(=O)c2ccccc2O)c1 | 0 | 747 | –
23 | CCN1CCCC1CNC(=O)c1cc(S(=O)(=O)CC)ccc1OC (stereo unspecified) [SULTOPRIDE] | – | – | HVA level (Rattus norvegicus [21]): 0.493 µg/g; HVA level (Rattus norvegicus [22]): 1.898 µg/g; Motility (Mus musculus [14]): 135; Motility (Mus musculus [19]): 152
24 | COc1ccccc1C(=O)Nc1cc(C)cc(C)n1 | 7 | 646 | –
25 | CCS(=O)(=O)c1ccc(OC)c(C(=O)Nc2cc(C)cc(C)n2)c1 | 16 | 841 | –
26 | Cc1cc(C)nc(NC(=O)c2ccccc2)c1 | 83 | 450 | Motility (Mus musculus [23]): 427; Motility (Mus musculus [24]): 85.1; Motility (Mus musculus [25]): 642; HVA level (Rattus norvegicus [26]): 0.504 µg/g; HVA level (Rattus norvegicus [27]): 0.297 µg/g
27 | Cc1cc(C)nc(NC(=O)c2ccc(Cl)cc2)c1 | 72 | 630 | HVA level (Rattus norvegicus [28]): 0.644 µg/g; Motility (Mus musculus [29]): 577; HVA level (Rattus norvegicus [30]): 0.355 µg/g; Motility (Mus musculus [31]): 73.4; Motility (Mus musculus [14]): 619
28 | COc1ccc(C(=O)Nc2cc(C)cc(C)n2)cc1 | 0 | 456 | –
29 | CC(=O)Nc1cccc(C(=O)Nc2cc(C)cc(C)n2)c1 | 8 | 777 | –
30 | CC(=O)Nc1ccc(C(=O)Nc2cc(C)cc(C)n2)cc1 | 12 | 522 | –
31 | Cc1cc(C)nc(NC(=O)c2cccc([N+](=O)[O-])c2)c1 | 15 | 634 | –
